DDE Tn7 FP inh: inhibitors of Tn7 peptide binding to human fibrin DD(E). P02675. FP displacement of FITC-Tn7 peptide from fibrin DD(E); 0% = median of compound wells per plate. inhibition, % at 8.3 µM. actives 0.13% (n = 370,000). AID 720508;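 active means inhibition above the mean of compounds falling within the control limits plus 3 SD of them, cut at about 14% in these data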;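 further: 0% = plate median of compound wells and 100% = 10 µM Aha-Tn7 peptide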
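Assay system: human fibrin DD(E). Input: DD(E) 2 µM final. Medium: Tris buffer with calcium and detergent, pH 7.8. Compound dosing: single point at 8.3 µM. Timing: 10 min plus 3 h, room temperature. Technique: fluorescence polarization of the labelled Tn7 tracer. Read-out: percent inhibition. Replicates: singlicate testing.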
Tn6 DDE FP: disrupts Tn6 cyclic peptide binding to fibrin D-Dimer-E complex; P02675; Fibrin DD(E) TRITC-Tn6 fluorescence polarization displacement; inhibition, % at 8.3 µM; actives 0.21% (n = 370,000); AID 720509;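 active means inhibition above a per-campaign cutoff: mean of compounds within control limits plus 3 SD, cut at about 15% in these data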;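 further: 0% = median of all compound wells on the plate and 100% = blocking peptide control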
Neddylation inh: inhibitors of human cullin neddylation; P61081+Q13564; actives 0.58% (n = 360,000); TR-FRET cullin neddylation, biochemical; inhibition, % at 25 µM; in the data active means inhibition above about 36%
PKA-R2B activ: PKA-R2B complex activation; P22694+P31323; PKA-R2B holoenzyme dissociation, Cy5-IP20 fluorescence polarization; R2B truncated from residue 108, S112A mutant; 0% DMSO only, 100% 113 µM cGMP; activation, % at 11.4 µM; actives 0.079% (n = 340,000); AID 504700;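 active means activation above a cutoff set at the mean over all compounds plus 3 SD, cut at about 18% in these data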;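 further: higher means more holoenzyme dissociation and a rise in polarization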
Target sequence (P31323 whole entry, looked up, other chains not shown, the tested form may be a part): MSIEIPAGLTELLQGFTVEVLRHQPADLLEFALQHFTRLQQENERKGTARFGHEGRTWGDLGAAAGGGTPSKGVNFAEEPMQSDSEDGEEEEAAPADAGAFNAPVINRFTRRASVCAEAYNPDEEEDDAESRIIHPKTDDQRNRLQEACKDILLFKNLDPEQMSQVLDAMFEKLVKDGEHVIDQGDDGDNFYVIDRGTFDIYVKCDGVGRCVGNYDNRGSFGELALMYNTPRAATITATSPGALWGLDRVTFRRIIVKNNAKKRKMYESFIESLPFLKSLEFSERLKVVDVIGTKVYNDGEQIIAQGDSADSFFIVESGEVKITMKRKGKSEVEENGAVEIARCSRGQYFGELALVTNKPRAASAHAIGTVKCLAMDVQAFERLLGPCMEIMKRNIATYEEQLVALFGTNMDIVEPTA
PKA-R1A activ: activates the PKA-R1A holoenzyme complex | PKA-R1A dissociation, Cy5-IP20 fluorescence polarization; scaled: DMSO 0%, 113 µM cGMP 100% | activation, % at 11.4 µM | actives 0.083% (n = 340,000);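 active means percent activation above the mean of all tested compounds plus 3 SD, cut at about 19% in these data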;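 further: higher means more PKAc released from R1A so a rise in polarization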
Neddyl conf: cullin neddylation inhibition, confirmation; shares compounds with Neddylation inh; TR-FRET cullin neddylation biochemical assay; calls only at 25 µM; actives 13% (n = 1,800); in the data active means inhibition above about 40%;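 further: neddylation substrate is the cullin 1 ring ligase complex with SKP2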
* marks the source's active call; other numbers are inactive results; i = inactive; x = not tested or not shown; + = active, no number. Sampled rows, rich in hits. Any-hit rate of the full collection: about 1%.

SMILES | DDE Tn7 FP inh | Tn6 DDE FP | Neddylation inh | PKA-R2B activ | PKA-R1A activ | Neddyl conf
COc1ccc(C(=O)Nc2ccc(NC(=O)c3cccs3)cc2)cc1Cl | -8 | 5 | 40* | 6 | 4 | i
O=C(CCn1nnc(-c2cccs2)n1)N1CCCCC1 | -7 | 11 | x | x | x | x
CCOC(=O)c1cc2c(=O)n3ccccc3nc2n(C(C)C)c1=NC(=O)c1ccncc1 | 3 | 9 | 67* | -1 | 1 | +
CCC(NC(=O)c1ccccc1O)c1ccccc1 (stereo unspecified) | 7 | 10 | 49* | -1 | 5 | i
O=C1OC(c2ccc(Cl)cc2)=N/C1=C\C=C\c1ccco1 | -2 | 8 | 17 | 12 | -3 | x
O=C(C(=O)N1CCN(S(=O)(=O)c2ccccc2)CC1)c1cccc(C(F)(F)F)c1 | -10 | 0 | x | x | x | x
Cc1nn(-c2ccccc2)c2sc(C(=O)NCCc3ccc(Cl)cc3)cc12 | 0 | 6 | x | x | x | x
CC1(C)CC(=O)C2=C(C1)c1c(ccc3ccccc13)NC2c1ccc(Br)o1 (stereo unspecified) | 0 | -1 | 43* | -6 | 0 | i
COc1ccc(CN2CCc3c([nH]c4ccccc34)C2)cc1Br | 2 | -6 | 41* | -4 | -14 | i
O=c1[nH]c(/C(Cl)=C/c2cccc(F)c2)nc2cc(C(F)(F)F)ccc12 | 1 | -8 | 41* | -3 | -8 | i
COC(=O)Cc1nnn2c1CC(OC)c1ccccc1-2 (stereo unspecified) | -2 | 3 | x | x | x | x
CC(C)C1Oc2cc3oc(=O)ccc3cc2C1=O (stereo unspecified) | 4 | -1 | 46* | -5 | -11 | i
COC(=O)[C@]12C[C@H](CC(=O)N3CCC(c4ccccc4)CC3)C(=O)N(CCc3ccc(OC)c(OC)c3)C1=C[C@H](COCc1ccccc1)O[C@@H]2C | 5 | 0 | x | x | x | x
COc1cccc2cc(C(=O)NCCN3CCOCC3)oc12 | 9 | 6 | 40* | 7 | 0 | i
Cc1cccn2c(=O)c3cc(C(=O)N4CCCCC4)sc3nc12 | 2 | 2 | x | -3 | -4 | x
CCOC(=O)c1ccccc1N=Cc1c(O)c2ccccc2oc1=O | 1 | -8 | 40* | 1 | -8 | i
COc1cccc(CC(=O)O[C@@H]2CCC[C@@]3(C(=O)N(Cc4ccccc4)c4ccccc43)[C@H]2NC(=O)CCc2ccccc2)c1 | 3 | -3 | x | x | x | x
COc1cccc(N(C(=O)c2snc(C(N)=O)c2N)C(C(=O)NCC2CCCO2)c2ccc3ncccc3c2)c1 (stereo unspecified) | -2 | 3 | 45* | -9 | -3 | +
Nn1c(SCC(=O)N2c3ccccc3Sc3ccc(Cl)cc32)nnc1-c1n[nH]c2c1CCC2 | 4 | -11 | x | x | x | x
CC(C)(C)c1ccc(OCC(=O)N/N=C/c2ccc(N3CCOCC3)cc2)cc1 | 2 | 1 | 54* | 2 | -13 | i
O=C1OC(c2ccccc2)=N/C1=C\C=C\c1ccco1 | -6 | -8 | 45* | -3 | 4 | i
N#Cc1ncc(-c2ccc3c(c2)OCCOCCOCCOCCO3)nc1C#N | 10 | 5 | 38* | -4 | -16 | i
Cc1nc(=S)c2ccccc2[nH]1 | -4 | 6 | -72 | 0 | -10 | x
Cc1ccc2nc(C(C)(C)C)c(Cc3cccc(F)c3)n2c1 | -5 | -4 | 40* | x | x | i
O=Cc1cnc(N2CCCCC2)s1 | -3 | 4 | -19 | 9 | 3 | x
SMILES | DDE Tn7 FP inh | Tn6 DDE FP | Neddylation inh | PKA-R2B activ | PKA-R1A activ | Neddyl conf
CN1CCC(C(=O)N2CCCC(C(=O)c3ccc4c5c(cccc35)CC4)C2)CC1 (stereo unspecified) | 1 | 1 | 41* | -2 | 1 | i
O=C(Oc1ccc(Cl)c(Cl)c1)C1=CC=CN2CCS(=O)(=O)N=C12 | -1 | -2 | 38 | -5 | -2 | x
Cc1nc2ccccc2c(=O)n1CCCN1CCOCC1 | 2 | 6 | 43* | -3 | 10 | i
Cc1cc(O)cc(=O)n1-c1cccc(C(F)(F)F)c1 | 1 | 9 | x | x | x | x
CC1(C)Cc2c(sc3nc(-c4cccs4)n(N)c(=O)c23)CO1 | -7 | -2 | 44* | -11 | -2 | i
Nc1sc2c(c1C(=O)NCCc1ccccc1)CCCC2 | -1 | 28* | -3 | x | x | x
